“Also recorded” adds a separate entry of the source.

Data set [1] relates to HaCat (human keratinocyte). The experiment in a line: MTT cytotoxicity assay, HaCat. Format: cell-based. The following applies: 24 h. The gist of the method: (§1)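 Cells (1 × 10^4 per well in 0.2 mL medium) were exposed to test compounds, pre-dissolved in DMSO, at 0.01–1 mM for 24 h. Compounds were then washed out with three PBS washes, and MTT was read at once. Five replicates per concentration, each repeated at least three times; IC50 given as mean + SD. MCF7, A549 and HaCaT were grown in DMEM with 10% FBS and 1% streptomycin/penicillin. DU-145 and HEK293T were grown in MEM with 10% FBS. All cultures were kept at 37 °C, 5% CO2.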
On the technique in general: Tetrazolium dyes change colour on reduction, which living cells bring about.

Data set [2] has as its system DU-145 cells. Briefly: ROS generation, H2DCF-DA assay. Format: cell-based, human. The following applies: DU-145, 24, 48 and 72 h, c = 1 μM. An outline of the steps:
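DU-145 prostate carcinoma cells grown in MEM with 10% FBS at 37 °C, 5% CO2, seeded in 96-well plates. Cells were exposed continuously to test compound (copper complexes or free ligands), then loaded with the H2DCF-DA probe. ROS was read by fluorescence, with work done in darkness. Signal was related to an untreated negative control and an extra-H2O2 positive control.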

The subject of data set [3] is HEK293T cell line (human embryonic kidney). The experiment in a line: MTT cytotoxicity assay, HEK293T. Format: cell-based. Conditions: 24 h. The gist of the method:
as §1

Data set [4] relates to DU-145 cell line (human prostate carcinoma). The experiment in a line: MTT cytotoxicity assay, DU-145. In kind it is cell-based. An outline of the steps:
as §1

For data set [5], the system named is A549 cell line (human lung adenocarcinoma). The experiment in a line: MTT cytotoxicity assay, A549. In kind it is cell-based. The gist of the method: as §1
Data set [6] relates to DU-145 cells. Briefly: Mitochondrial membrane potential, JC-10 assay. In kind it is cell-based, human. The following applies: DU-145, compounds at IC50, 24 h, JC-10 emission ratio 570 nm/530 nm. The gist of the method: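 DU-145 cells were seeded at 1 × 10^4 per 0.2 mL. After 24 h the medium was replaced with test compound solutions, gentamicin (0.5 mg mL−1, positive control) or ciprofloxacin (10 μg mL−1, negative control), then incubated 24 h at 37 °C, 5% CO2. Cells were PBS-washed twice and loaded with JC-10 for 1 h. Emission read at λex 540/λem 570 nm and λex 485/λem 530 nm; red/green ratio reported as mean + SD.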

The test system of data set [7] is MCF7 cell line (human breast adenocarcinoma). Briefly: MTT cytotoxicity assay, MCF7. Format: cell-based. The gist of the method: as §1
The test system of data set [8] is HEK293T and HaCat normal cell lines. The experiment in a line: Cytotoxicity toward normal cell lines, stated in words. Format: cell-based, human. The gist of the method:
as §1

Data set [9] can be described thus: Stability in DMSO solution by FT-IR. Format: physicochemical. The following applies: 2% solution in DMSO, 0-96 h, qualitative. An outline of the steps:
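ATR FT-IR of 2% solutions of the complexes in DMSO, one drop on the diamond plate, recorded at 1, 24, 48, 72 and 96 h. Settings: 2 cm−1 resolution, 128 scans, 4000–400 and 600–100 cm−1, room temperature. Solution spectra were compared with the solid-state spectra; qualitative only.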

Data set [10] in a line: Stability in DMSO/H2O. Format: physicochemical. An outline of the steps:
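UV-Vis spectra of the complexes in DMSO/H2O (9:1, v/v) at room temperature, recorded right after dissolving and at 48 and 96 h. Full range recorded at 10−6 M; d–d bands recorded at 10−4 M.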

[11] abbreviates: HaCat, non-cancerous cell line, MTT.
Setting [12] is: HEK293T, non-cancerous cell line, MTT.
[13] abbreviates: DU145, cancer cell line, 24 h, MTT.
The mark [14] stands for this setting: A549, cancer cell line, 24 h, MTT.
[15] abbreviates: MCF7, cancer cell line, 24 h, MTT.

`CCc1ccccn1` [2-Ethylpyridine, 2-ethylpyridine]: the IC50 (in general, the concentration that inhibits the measured activity by half) in data set [1] (Homo sapiens, HaCaT) was > 1000 µM; in data set [3] (Homo sapiens, HEK-293T), > 1000 µM; in data set [4] (Homo sapiens, DU-145, 24 h), > 1000 µM; in data set [5] (Homo sapiens, A549, 24 h) it was > 1000 µM; in [7] (Homo sapiens, MCF7, 24 h) it was > 1000 µM. Besides, in data set [2], the “ROS generation compared to negative control (order)” value is recorded as “complex 1 > complex 3 > 2-pyridineethanol > 2-ethylpyridyne”. Moreover, in [6], the “Reduction of mitochondrial membrane potential” value (“Reduction” below) is “most significantly reduced”.

In the case of trans-[CuCl2(etpy)2] [Complex 1], the IC50 in data set [1] (setting [11]), in data set [3] (setting [12]), in data set [4] (setting [13]), in [5] (setting [14]) and in data set [7] (setting [15]) was > 1000 µM each time. Moreover, the “ROS generation compared to negative control (order)” value in data set [2] was “complex 1 > complex 3 > 2-pyridineethanol > 2-ethylpyridyne”. In data set [4], the “Activity toward DU-145 cancer cells” value was “inactive”. The “Reduction” value in data set [6] is on record as “least effect”. Also, the “Toxicity towards normal (healthy) cells” value in data set [8] is “did not exhibit toxicity; also recorded: nontoxic”.

`N.N.[Cl][Pt][Cl]` [Cisplatin, cisplatin, reference compound]: the half-inhibitory concentration (IC50) in [1] (setting [11]) is 13.3 ± 1.1 µM; in data set [3] (setting [12]), 21 ± 1.8 µM; in data set [4] (setting [13]), 98.3 ± 1.3 µM; in data set [5] (setting [14]) it was 57 ± 1.3 µM; in data set [7] (setting [15]), 50.9 ± 2.6 µM.

On to `OCCc1ccccn1` [2-Pyridineethanol, 2-pyridineethanol], for which the IC50 in [1] (Homo sapiens, HaCaT) is > 1000 µM; in data set [3] (Homo sapiens, HEK-293T), > 1000 µM; in [4] (Homo sapiens, DU-145, 24 h), > 1000 µM; in data set [5] (Homo sapiens, A549, 24 h) it was > 1000 µM; in data set [7] (Homo sapiens, MCF7, 24 h), > 1000 µM. Also, the “ROS generation compared to negative control (order)” value in data set [2] is reported as “complex 1 > complex 3 > 2-pyridineethanol > 2-ethylpyridyne”. Further, in data set [6], the “Reduction” value was “most significantly reduced”.

Consider [Cu4OCl6(etpy)4] [Complex 2], for which the IC50 in [1] (setting [11]), in data set [3] (setting [12]), in data set [4] (setting [13]), in data set [5] (setting [14]) and in data set [7] (setting [15]) was > 1000 µM each time. Besides, the “Activity toward DU-145 cancer cells” value in [4] is “inactive”. In addition, the “Stability in DMSO solution” value in [9] was “turns into complex 1”. Also, the “Stability in DMSO/H2O solution” value in [10] (DMSO/H2O 9:1 v/v, room temperature, 0 min, 48 h and 96 h, UV-Vis) was “turns into complex 1”. Also, the “Structure after dissolving in biological medium” value in data set [10] (biological medium, confirmed by UV-Vis and FT-IR) is recorded as “adopts the same structure as compound 1”.

`OCc1ccccn1` [2-Pyridinemethanol, 2-pyridinemethanol]: the IC50 was > 1000 µM in [1] (Homo sapiens, HaCaT); > 1000 µM in [3] (Homo sapiens, HEK-293T); > 1000 µM in data set [4] (Homo sapiens, DU-145, 24 h); > 1000 µM in data set [5] (Homo sapiens, A549, 24 h); > 1000 µM in data set [7] (Homo sapiens, MCF7, 24 h).

Values taken from publication PMC9516696 (RSC Advances, 2022).
